Test [1] has as its target T1, Arginase (Leishmania amazonensis, UniProt O96394). The experiment in a line: Competitive inhibition of recombinant Leishmania amazonensis arginase expressed in Escherichia coli assessed as reduction in urea production by measuring dissociation constant for enzyme-inhibitor complex using L-arginine as substrate by Berthelot colorimetric method based Dixon/Cornish-Bowden plot analysis relative to control. The method, boiled down:
(§1)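 Urea read by the Berthelot method. Ki and Kis taken from Dixon and Cornish-Bowden plots; Cornish-Bowden slopes compared statistically. Points are means of three independent experiments run in duplicate; constants given as mean ± SEM.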

In test [2] the target is T1, Arginase. The test is described as follows: Inhibition of recombinant Leishmania amazonensis arginase expressed in Escherichia coli assessed as reduction in urea production using L-arginine as substrate by Berthelot colorimetric method relative to control. Summed up: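 Arginase overexpressed in E. coli and purified. Urea formed was measured colorimetrically by the Berthelot method. IC50 given as mean ± SEM.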

In test [3] the target is Arginase (Leishmania amazonensis) (UniProt O96394). The experiment in a line: Inhibition of recombinant Leishmania amazonensis arginase expressed in Escherichia coli assessed as reduction in urea production at 100 uM using L-arginine as substrate by Berthelot colorimetric method relative to control.
Test [4] shares this target. The test is described as follows: Mixed type inhibition of recombinant Leishmania amazonensis arginase expressed in Escherichia coli assessed as reduction in urea production by measuring dissociation constant for enzyme-substrate-inhibitor complex using L-arginine as substrate by Berthelot colorimetric method based Dixon/Cornish-Bowden plot analysis relative to control. The method, boiled down: as §1

Test [5] concerns Leishmania amazonensis. The experiment in a line: Antileishmanial activity against Leishmania amazonensis MHOM/BR/1973/M2269 promastigotes assessed as inhibition of parasite growth incubated for 72 hrs by MTT assay. The following applies: MHOM/BR/1973/M2269, 72 h. It is filed as functional, organism-based. The method, boiled down: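 MHOM/BR/1973/M2269 promastigotes grown to stationary phase in M199 with 10% FBS, 5 ppm hemin, streptomycin and penicillin; 5.0 × 10^5 cells exposed 72 h to compounds at 100 µM to 0.78 µM (amphotericin B control, 10 µM downward). Formazan dissolved in DMSO and read at 570 nm. EC50 from a normalized variable-slope sigmoidal fit; mean ± SEM.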

Test [6] has as its target Arginase (Leishmania amazonensis) (UniProt O96394). The test is described as follows: Ratio of Ki to Kis for inhibition of recombinant Leishmania amazonensis arginase expressed in Escherichia coli assessed as reduction in urea production using L-arginine as substrate by Berthelot colorimetric method based Dixon/Cornish-Bowden plot analysis relative to control.
Test [7] relates to Leishmania amazonensis. The test is described as follows: Antileishmanial activity against Leishmania amazonensis MHOM/BR/1973/M2269 promastigotes assessed as inhibition of parasite growth at 100 uM incubated for 72 hrs by MTT assay. The class given is functional, organism-based. Summed up:
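Single-concentration screen at 100 µM. Stationary-phase MHOM/BR/1973/M2269 promastigotes in supplemented M199, 5.0 × 10^5 cells, exposed 72 h. Formazan dissolved in DMSO and read at 570 nm.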

The source of these data is ChEMBL document CHEMBL4385644, “Phenylhydrazides as inhibitors of Leishmania amazonensis arginase and antileishmanial activity” (Bioorg Med Chem, 2019).

Calls of active or inactive are those of the source. No cut-off for these calls is given here.

For the compound `CC(=O)Nc1ccccc1C(F)(F)C(=O)NCc1ccccc1`, the Ki on Arginase [1] turned out to be 32 µM. Also, the IC50 at Arginase [2] (read-out: IC50) came to 37 µM. Besides, in test [3], the inhibition was more than 70%. For the same compound, the Kis in test [4] was found to be 6.5 µM. The EC50 in the test on Leishmania amazonensis [5] was more than 100 µM. The Ratio in test [6] turned out to be 5.
As to `CC(=O)Nc1ccc(C)cc1C(F)(F)C(=O)NC(C)C`, on Arginase [2], the IC50 result is recorded as “Not Active”. Also, the inhibition result in test [3] was “inactive”.
For `CC(=O)Nc1ccccc1C(F)(F)C(=O)Nc1ccc(Cl)cc1` the same measures were “Not Active” and “inactive”.
For `CC(=O)Nc1ccccc1C(F)(F)C(=O)NNc1ccccn1`, at Arginase [2] (read-out: IC50), the IC50 was more than 100 µM. Moreover, the inhibition in test [3] was determined as 8%. In the test on Leishmania amazonensis [5], the EC50 is more than 100 µM.
`CC(=O)Nc1ccccc1C(F)(F)C(=O)NNc1ccc(C(F)(F)F)cc1`: the Ki at Arginase [1] is 26 µM. Moreover, the IC50 on Arginase [2] (read-out: IC50) came to 38 µM. In addition, in test [3], the inhibition is more than 70%. Further, the Kis in test [4] came to 11 µM. In addition, the EC50 in the test on Leishmania amazonensis [5] was more than 100 µM.
In the case of `C[C@@H]1[C@H](O)[C@@H](C)/C=C/C=C/C=C/C=C/C=C/C=C/C=C/[C@H](O[C@@H]2O[C@H](C)[C@@H](O)[C@H](N)[C@@H]2O)C[C@@H]2O[C@](O)(C[C@@H](O)C[C@@H](O)[C@H](O)CC[C@@H](O)C[C@@H](O)CC(=O)O[C@H]1C)C[C@H](O)[C@H]2C(=O)O` [AMPHOTERICIN B], the IC50 entry at Arginase [2] is recorded as “Not Active”. In addition, in the test with Leishmania amazonensis [5], the EC50 came to 0.33 µM.
On to `CC(=O)Nc1ccccc1C(F)(F)C(=O)Nc1ccccc1`, for which the IC50 result on Arginase [2] is on record as “Not Active”. The inhibition result in test [3] is “inactive”.
With `CC(=O)Nc1ccc(C)cc1C(F)(F)C(=O)NNc1ccccn1`, on Arginase [2] (read-out: IC50), the IC50 is more than 100 µM. In addition, the EC50 in the test with Leishmania amazonensis [5] is more than 100 µM.
Consider `CC(=O)Nc1ccccc1C(F)(F)C(=O)NNc1ccccc1`, for which the Ki at Arginase [1] came to 5.1 µM. For the same compound, the 50% inhibitory concentration (IC50) at Arginase [2] (read-out: IC50) is 12 µM. Further, the inhibition in test [3] is more than 70%. Moreover, the EC50 with Leishmania amazonensis [5] is 12.7 µM. Besides, the “growth inhibition (GI)” value in the test on Leishmania amazonensis [7] is “Active”.
`CC(=O)Nc1ccc(C)cc1C(F)(F)C(=O)NNc1ccccc1`: the Ki at Arginase [1] was 1.3 µM. For the same compound, the IC50 at Arginase [2] (read-out: IC50) was determined as 12 µM. Moreover, in test [3], the inhibition is more than 70%. In addition, in test [4], the Kis was 26 µM. For the same compound, the EC50 in the test with Leishmania amazonensis [5] is more than 100 µM.

The Ki is a measure of affinity in units of concentration, obtained from inhibition or displacement. By IC50 is commonly meant the point on the concentration scale where inhibition reaches its midpoint. What is called inhibition is how much of the control response was suppressed. What is called EC50 is the concentration needed to bring the measured effect to its halfway point.
